Assay results of several laboratories.
Protocols differ between the studies behind these lines.
Observed: cell growth or viability

For `Cc1ccc(NC(=O)c2ccc(CN3CCN(C)CC3)cc2)cc1Nc1nccc(-c2cccnc2)n1`, the viability was 41.6% (K562; MTT; 0.2 µM).
With `N.N.[Cl][Pt][Cl]` the IC50 was 34.6 µM (MCF-10A; MTT; 48 h, dark).
The IC50 of `CC[C@H](C)[C@@H]([C@@H](CC(=O)N1CCC[C@H]1[C@H](OC)[C@@H](C)C(=O)N[C@H](C)[C@@H](O)c1ccccc1)OC)N(C)C(=O)[C@@H](NC(=O)[C@H](C(C)C)N(C)C(=O)OCc1ccc(NC(=O)[C@H](CCCNC(N)=O)NC(=O)[C@@H](NC(=O)CCOCCOCCOCCOCCC(=O)N[C@@H]2CSSC[C@H](C(=O)O)NC(=O)CNC(=O)[C@@H](CCCNC(=N)N)NC(=O)CNC(=O)[C@@H](C(C)C)NC(=O)CNC(=O)[C@@H](C)NC(=O)[C@@H](CCCNC(=N)N)NC2=O)C(C)C)cc1)C(C)C` is reported as 0.5 µM (4T1; resazurin; 24 h).
The IC50 of `CC[C@H](C)[C@@H]([C@@H](CC(=O)N1CCC[C@H]1[C@H](OC)[C@@H](C)C(=O)N[C@H](C)[C@@H](O)c1ccccc1)OC)N(C)C(=O)[C@@H](NC(=O)[C@@H](NC)C(C)C)C(C)C` is reported as 0.000294 µM (4T1; CCK-8).
`CC(=O)N[C@H]1[C@@H](O[C@@H]2O[C@H](C[C@@H](O)[C@H]3O[C@@H](n4ccc(=O)[nH]c4=O)[C@H](O)[C@@H]3O)[C@H](O)[C@H](O)[C@H]2NC(=O)/C=C/CCCCCCCCCC(C)C)O[C@H](CO)[C@@H](O)[C@@H]1O` gave an IC50 of 0.25 µM (MCF-10A; WST-1).
With `Cc1ncsc1-c1ccc([C@H](C)NC(=O)[C@@H]2C[C@@H](O)CN2C(=O)[C@@H](c2cc(N3CCC(CN4CCC(OC5CC(Oc6cc(N7C8CCC7CN(c7cc(-c9ccccc9O)nnc7N)C8)ccn6)C5)CC4)CC3)no2)C(C)C)cc1` (some centres unmarked) the IC50 was 0.0043 µM (VCaP; ATP luminescence; 7 days).
`N.N.[Cl][Pt][Cl]` gave an inhibition of 97% (K562; ATP luminescence; 10 µM, 72 h).
`CN(C)c1ccc(C(=O)NCCCCCCC(=O)NO)cc1` has a viability of 62.3% (OCI-Ly1; ATP luminescence; 0.5 µM, 5 days).
